Assay outcomes (PubChem)
GalR3 antag – GalR3 antagonists in HEK293 cells, primary screen, cell-based, fluorescence readout | Galanin receptor type 3 (Homo sapiens), O60755 | HEK293 GalR3-CNG cAMP membrane potential fluorescence; galR3 body fused to GalR1 C-terminus | inhibition, % at 3 µM | hit rate 0.44% among 360,000 | AID 651719, 2012;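 active = inhibition above the screen-wide average plus 3 SD, cut at about 13% in these data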;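 also: forskolin and galanin both at EC90 stimulate the cells; cAMP rise reported by CNG channel membrane potential dye signal; 0% = forskolin plus galanin with DMSO and 100% = forskolin alone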
Target sequence (O60755 1-299 limits assumed): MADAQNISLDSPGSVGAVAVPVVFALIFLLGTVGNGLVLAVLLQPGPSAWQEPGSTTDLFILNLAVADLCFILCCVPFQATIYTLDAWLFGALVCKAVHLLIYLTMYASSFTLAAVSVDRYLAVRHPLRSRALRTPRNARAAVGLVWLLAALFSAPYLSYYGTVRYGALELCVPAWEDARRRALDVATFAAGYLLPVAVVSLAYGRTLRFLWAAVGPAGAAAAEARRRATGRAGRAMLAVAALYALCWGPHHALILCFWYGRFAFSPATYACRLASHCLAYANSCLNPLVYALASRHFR
GPR7 antag – GPR7 receptor antagonists, primary screen, cell-based, fluorescence, single concentration; Neuropeptides B/W receptor type 1 (Homo sapiens), P48145; GPR7-expressing cells, fluorescence antagonist assay; inhibition, % at 4.4 µM; hit rate 1.1% among 290,000; in the data active = inhibition above about 16%, passing the limit was not always enough;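 also: cells stimulated with the agonist NPW; 0% = agonist with vehicle and 100% = vehicle without agonist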
Target sequence (P48145 whole entry, looked up): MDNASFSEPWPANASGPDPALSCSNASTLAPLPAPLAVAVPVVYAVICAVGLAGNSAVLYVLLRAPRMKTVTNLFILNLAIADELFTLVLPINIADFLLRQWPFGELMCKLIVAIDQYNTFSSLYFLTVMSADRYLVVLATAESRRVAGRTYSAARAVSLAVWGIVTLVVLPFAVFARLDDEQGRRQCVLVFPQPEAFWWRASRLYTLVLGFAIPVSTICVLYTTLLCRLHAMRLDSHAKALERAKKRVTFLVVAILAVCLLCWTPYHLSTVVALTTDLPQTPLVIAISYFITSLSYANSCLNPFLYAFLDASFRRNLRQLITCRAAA
OX1R antag-1 – OX1R (HCRTR1) antagonists, primary screen, fluorescence, CHO/OX1R cells, Fluo-8 calcium, orexin A; Fluo-8 calcium fluorescence; AID 434989, 2010; inhibition, % at 5 µM; hit rate 0.43% among 330,000;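 active = inhibition above its plate's threshold, mean inhibition of all tested compounds on the plate plus 3 SD, cut at about 37% in these data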;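 also: 0% = orexin A challenge wells and 100% = SB-334867-A antagonist wells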
CHO parental Ca – ATP-evoked calcium signal inhibitors, parental CHO, primary screen, counter-screen for OX1R antagonist project, cell-based, fluorescence, Fluo-8 calcium dye | AID 463079, 2010 | hit rate 0.63% among 330,000 | parental CHO-K1, ATP-induced calcium, Fluo-8 fluorescence | inhibition, % at 5.6 µM;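 active = inhibition above that plate's mean sample inhibition plus 3 SD, cut at about 26% in these data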;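 also: 0% = ATP-challenged DMSO wells and 100% = DMSO wells without ATP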
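Material: Parental CHO cells | Reagent: ATP | Compound dosing: Single nominal dose of 5.6 µM per compound | Detection: Intracellular calcium via Fluo-8 no-wash fluorescent dye | Read-out: % inhibition of ATP-induced calcium mobilization | Benchmarks: Low control ATP plus DMSO, high control DMSO only | Replicates: Singlicate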
OX1R antag-2 – antagonists of human orexin 1 receptor (OX1R) | AID 485270, 2010 | inhibition, % at 6.6 µM | Orexin/Hypocretin receptor type 1 (Homo sapiens), O43613 | OX1R-expressing cells, FRET antagonist read-out | hit rate 1.8% among 330,000; in the data active = inhibition mostly above about 38%, no sharp cut-off; inactive = mostly below about 40%;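 also: 0% = agonist challenge alone and 100% = reference antagonist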
GPR7 antag cf – GPR7 receptor antagonists, confirmation, cell-based, fluorescence, single concentration; shares compounds with GPR7 antag; GPR7-expressing cells, calcium fluorescence antagonist mode; inhibition, % at 4.4 µM; hit rate 52% among 2,400; AID 1952, 2009; in the data active = inhibition above about 24%;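 also: stimulated with the GPR7 agonist NPW; 0% = agonist plus vehicle and 100% = vehicle alone without agonist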
MCHR1 antag – MCHR1 antagonists in cells, counter-screen for GPR7 antagonist project, cell-based, fluorescence, human. hit rate 62% among 2,400. AID 2148, 2009. inhibition, % at 4.4 µM. MCHR1-expressing cells, fluorescence antagonist assay. shares compounds with GPR7 antag; in the data active = inhibition above about 22%;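 also: 0% = vehicle with agonist and 100% = vehicle without agonist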
Numbers without * were called inactive; · = no result shown. The list is not random: actives were taken first. Their share in the collection is about 3.1%.

SMILES	GalR3 antag	GPR7 antag	OX1R antag-1	CHO parental Ca	OX1R antag-2	GPR7 antag cf	MCHR1 antag
COC(=O)c1ccc(OCC2c3cc(OC)c(OC)cc3CCN2C(=O)C2CC2)cc1 (stereo unspecified)	-6	27*	-19	3	9	43*	29*
O=C(O)CSc1nc2ccccc2[nH]1	-3	27*	-20	-1	20	-9	14
Cc1cccc(N2CCN(C(=O)COc3ccc4ccc(=O)oc4c3)CC2)c1C	-4	37*	-20	-20	15	45*	42*
COc1cccc(OC)c1C(=O)Nc1cccc(S(=O)(=O)Nc2ccccc2Cl)c1	-6	·	-2	-20	17	·	·
CCOC(=O)N1CCN(Cc2cn[nH]c2-c2ccc(-c3ccccc3)cc2)CC1	-5	25*	-24	-23	15	-9	-5
Nc1ccccc1C#CC(=O)c1ccccc1	-9	37*	1	-4	2	71*	36*
COC(=O)c1ccc(COc2cccc3c2CCN(Cc2ccccc2)C3=O)o1	-6	29*	-17	-17	39	31*	57*
CC(=O)Nc1ccc(N/C(N)=N/c2nc(C)cc(C)n2)cc1	2	-5	-18	-15	8	·	·
CCN1C(=O)/C(=C\C=C\c2ccccc2[N+](=O)[O-])SC1=S	-8	-16	·	·	·	·	·
CC1(c2ccc(OC(F)F)cc2)NC(=O)N(CC(=O)Nc2ccc(Cl)cc2F)C1=O (stereo unspecified)	-9	55*	18	22	11	67*	64*
COc1ccc(N=Cc2c(O)[nH]c3ccccc23)cc1	-1	-12	-24	-24	36	·	·
COc1ccc2[nH]c(C(=O)O)c(CCNC(C)=O)c2c1	-3	2	-20	-7	11	·	·
O=C(O)c1ccc2c(c1)C(=O)N(c1ccc(Nc3ccccc3)cc1)C2=O	-9	2	·	·	·	·	·
Cc1cc(C)n2cc(CSc3nc4cc(Cl)ccc4o3)nc2n1	-1	-4	-29	-20	37	·	·
OC(COCc1ccc(Cl)cc1)CN1CCN(CC(O)COCc2ccc(Cl)cc2)CC1 (stereo unspecified)	-11	26*	-6	3	8	68*	73*
CCOC(=O)C1=CNS(=O)(=O)NC1c1ccc(C(=O)OC)cc1 (stereo unspecified)	-1	·	-1	1	7	·	·
CN(C)C1=NCCN1CC1CCCCCC1	-1	·	-8	-22	33	·	·
CC(C)CN(C(=O)c1cc(=O)[nH]c2ccccc12)c1c(N)n(Cc2ccccc2)c(=O)[nH]c1=O	-1	·	-6	-12	14	·	·
O=C(Nc1ncccc1O)c1ccc(Oc2ccccc2)cc1	-9	35*	-27	-3	7	9	16
Nc1cc([N+](=O)[O-])ccc1O	-3	10	-3	-7	41	·	·
COc1ccc(OC)c(NC(=O)CNC(=O)c2ccc([N+](=O)[O-])cc2)c1	8	0	2	3	30	·	·
Cc1c(CCCl)c(Cl)n2c(nc3ccccc32)c1C#N	2	·	·	·	·	·	·
COc1ccc(C(=O)c2sc(Nc3cccc(OC)c3)c(C(=O)Nc3cccc(C)c3C)c2N)cc1	-5	79*	29	60*	1	23	77*
CCOC(=O)N1CCN(C(=O)c2cccc(N3C(=O)NC4CC3(C)Oc3ccc(Cl)cc34)c2)CC1 (stereo unspecified)	-9	0	-14	-15	-2	·	·
O=C(COc1ccc(Br)cc1CNC1CCCCC1)NCCc1ccccc1	-12	21*	-20	-6	12	48*	31*
SMILES	GalR3 antag	GPR7 antag	OX1R antag-1	CHO parental Ca	OX1R antag-2	GPR7 antag cf	MCHR1 antag
NCCSc1c(-c2ccccc2)[nH]c2ccccc12	·	21*	-3	-9	2	19	23*
COC(=O)C1=C(C)N(C)C(=NCc2cc(OC)c(OC)c(OC)c2)NC1c1ccc(Cl)cc1 (stereo unspecified)	8	·	·	·	·	·	·
Cc1ccccc1OCC(=O)OCC(=O)NCCc1ccccc1	-3	·	9	-10	0	·	·
COC(=O)[C@]1(C)N[C@H](c2ccc(-c3ccc(Cl)c(Cl)c3)c(OC)c2)[C@@H]2C(=O)N(C)C(=O)[C@@H]21	-4	·	-22	-18	16	·	·
CC(=O)N1C[C@H]2CON(C)[C@H]2C[C@H]1c1ccccc1-c1ccccc1	-7	·	·	·	·	·	·
O=C(NCc1ccccc1)/C(=C/c1cccc([N+](=O)[O-])c1)NC(=O)c1ccco1	-4	-5	-12	-9	11	·	·
CC(C)(C)c1ccc(COC(=O)Nc2ccc(F)cc2)cc1	-2	-7	-5	14	5	·	·
CCc1nc2ccc(C(=O)Nc3ccc(NC(C)=O)cc3)cn2c1N(C)CCC(C)C	2	·	·	·	·	·	·
CCC(C)(C)NC(=O)CN(C(=O)CCC(=O)Nc1nccs1)c1ccc(C)cc1	-1	-5	-14	-17	15	·	·
O=C(NCCCN1CCOCC1)/C(=C/c1ccc(-c2cccc([N+](=O)[O-])c2)o1)NC(=O)c1ccccc1	-7	·	·	·	·	·	·
COc1cc(-c2nccc3cc4c(cc23)OCO4)cc(OC)c1OC	-6	·	·	·	·	·	·
O=[N+]([O-])c1cccc(-c2nc3ccccc3s/c2=N/O)c1	-13	31	12	-1	24	45*	40*
CC1=CC2=NC(=O)/C(=C/c3coc4ccc(Cl)cc4c3=O)C(=N)N2O1	-6	21*	23	39*	7	28*	61*
CC(C)C(NC(=O)c1ccccc1)C(=O)NCc1ccccn1 (stereo unspecified)	-7	35*	-9	-11	15	-16	11
COc1ccc(-c2nnc(SC(C)C(=O)NCc3ccc4c(c3)OCO4)n2Cc2ccco2)cc1 (stereo unspecified)	-6	48*	-24	-29	30	39*	23*
COC(=O)c1cc2c(c3c4cc(OC)ccc4n(S(=O)(=O)c4cccc(C)c4)c13)C(=O)N(Cc1ccc(N(C)C)cc1)C2	-6	·	·	·	·	·	·
